This is a sample that favours compounds with a hit; in the whole collection about 1.8% have one here.
CHRM4 PAM = CHRM4 positive allosteric modulation; P08173; CHO-K1 hM4/Gqi5, Fluo-8 calcium fluorescence, ACh EC20; 0% = ACh EC20, 100% = maximal ACh; activation, % at 3 µM; 360,000 compounds, 0.4% hits; AID 624126;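 active = activation above its plate's cutoff, the mean activation of sample wells plus 3 SD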
M5 ag = agonists of human muscarinic M5 receptor (CHRM5); P08912; CHO-K1 hM5 cells, Fluo-8 calcium fluorescence; 0% DMSO wells, 100% maximal acetylcholine response; activation, % at 3 µM; 360,000 compounds, 0.19% hits; AID 624037;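 active = activation above the run's mean over test compounds plus 3 SD, cut at about 23% in these data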;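 note: signal is peak over basal fluorescence ratio across the kinetic read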
Target sequence (P08912 whole entry, looked up): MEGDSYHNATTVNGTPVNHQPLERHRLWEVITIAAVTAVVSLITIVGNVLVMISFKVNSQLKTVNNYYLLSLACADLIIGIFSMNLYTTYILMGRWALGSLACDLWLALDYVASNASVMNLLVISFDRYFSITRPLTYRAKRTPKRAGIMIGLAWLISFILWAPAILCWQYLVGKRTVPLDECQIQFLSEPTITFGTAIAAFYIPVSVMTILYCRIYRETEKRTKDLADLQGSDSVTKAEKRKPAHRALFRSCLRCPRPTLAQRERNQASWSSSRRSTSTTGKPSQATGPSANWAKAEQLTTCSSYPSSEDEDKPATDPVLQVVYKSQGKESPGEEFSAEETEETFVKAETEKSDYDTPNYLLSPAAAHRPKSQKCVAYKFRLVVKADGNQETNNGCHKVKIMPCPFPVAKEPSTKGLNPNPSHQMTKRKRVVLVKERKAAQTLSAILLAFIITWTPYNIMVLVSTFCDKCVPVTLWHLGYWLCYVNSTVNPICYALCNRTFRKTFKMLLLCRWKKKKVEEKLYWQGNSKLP
CHRM4 agonist = agonists of human muscarinic M4 receptor (CHRM4); P08173; CHO-K1 hM4/Gqi5, Fluo-8 calcium fluorescence; vehicle 0%, full acetylcholine response 100%; activation, % at 3 µM; 360,000 compounds, 0.14% hits; AID 624127;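 active = activation above the run mean over all test wells plus 3 SD, cut at about 32% in these data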;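 note: peak over basal fluorescence ratio per well then scaled between controls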
CHRM5 PAM = positive allosteric modulators of human muscarinic M5 receptor | CHO-K1 hM5, Fluo-8 calcium, ACh EC20 PAM; 0% = ACh EC20, 100% = ACh EC100 | P08912 | activation, % at 3 µM | AID 624038 | 360,000 compounds, 0.3% hits;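 active = activation above the run cutoff, the mean activation of all test compounds plus 3 SD, cut at about 18% in these data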
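Replicates: One well per compound, no replicates | System: Human M5 receptor in CHO-K1 cells | Benchmarks: Low control EC20 acetylcholine (0%), high control EC100 acetylcholine (100%) | Probe or stimulus: Acetylcholine, EC20 level | Times: Fluo-8 loading 80 min at 37 °C plus 30 min room temperature | Signal: Intracellular calcium via Fluo-8 fluorescence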
M4 antag = antagonists of human muscarinic M4 receptor (CHRM4); P08173; CHO-hM4 cells, ACh EC80, Fluo-8 calcium fluorescence; inhibition, % at 3 µM; 360,000 compounds, 0.73% hits; AID 624125;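 active = inhibition above its plate's cutoff, the mean inhibition of sample wells plus 3 SD, cut at about 27% in these data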
M5 antag = CHRM5 antagonism in calcium assay. P08912. CHO-hM5 cells, Fluo-8 calcium fluorescence, ACh EC80. inhibition, % at 3 µM. 360,000 compounds, 0.59% hits. AID 624040;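 active = inhibition above a per-plate cutoff, the mean of that plate's test compounds plus 3 SD, cut at about 27% in these data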
Hits are given with their value.

O=[N+]([O-])c1ccc(N=Nc2c(Cl)cc(O)cc2Cl)cc1 was read as CHRM4 PAM inactive, M5 ag inactive, CHRM4 agonist inactive, CHRM5 PAM inactive, M4 antag inactive and M5 antag 30.
Screening CCOC(=O)/C(=C\C=C1/Sc2cc(OCC)c(OCC)cc2N1CC)C(C)=O returned CHRM4 PAM inactive, M5 ag 24, CHRM4 agonist inactive, CHRM5 PAM inactive, M4 antag inactive and M5 antag inactive.
For O=C(NC1CCCCC1)c1ccc(CS(=O)Cc2ccc(Cl)cc2)o1 (configuration not stated) the results were CHRM4 PAM inactive, M5 ag inactive, CHRM4 agonist inactive, CHRM5 PAM inactive, M4 antag inactive and M5 antag inactive.
`COc1ccc(N(C)S(=O)(=O)c2ccc(Cl)c(C(=O)NNC(=O)c3ccccc3O)c2)cc1` gave CHRM4 PAM inactive, M5 ag inactive, CHRM4 agonist inactive, CHRM5 PAM inactive, M4 antag inactive and M5 antag inactive.
Screening CCC(C(=O)Nc1ccc(C)cc1)c1ccccc1 (configuration not stated) returned CHRM4 PAM inactive, M5 ag inactive, CHRM4 agonist inactive, CHRM5 PAM inactive, M4 antag inactive and M5 antag inactive.
Screening CCN(CC)CCNc1oc(-c2ccccc2)nc1S(=O)(=O)c1ccccc1 returned CHRM4 PAM inactive, M5 ag inactive, CHRM4 agonist inactive, CHRM5 PAM inactive, M4 antag inactive and M5 antag inactive.
For CCn1c(=O)n(CC)c2cc(N3CCCC3)c(NC(=O)c3cc(Cl)ccc3OC)cc21 the results were CHRM4 PAM inactive, M5 ag inactive, CHRM4 agonist inactive, CHRM5 PAM inactive, M4 antag inactive and M5 antag inactive.
For COc1ccc(C(=O)Nc2ccc([N+](=O)[O-])cn2)c(OC)c1 the results were CHRM4 PAM inactive, M5 ag inactive, CHRM4 agonist inactive, CHRM5 PAM 20, M4 antag inactive and M5 antag inactive.
`Cc1cc(NC(=O)CS(=O)(=O)Cc2ccccc2)no1` gave CHRM4 PAM inactive, M5 ag inactive, CHRM4 agonist inactive, CHRM5 PAM inactive, M4 antag inactive and M5 antag inactive.
Screening CC(=O)c1sc(NC(=O)CCS(=O)(=O)c2ccccc2)nc1C returned CHRM4 PAM 17, M5 ag inactive, CHRM4 agonist inactive, CHRM5 PAM inactive, M4 antag inactive and M5 antag inactive.
CC1(C)N=C(N)N=C(N)N1c1ccccc1 was read as CHRM4 PAM inactive, M5 ag inactive, CHRM4 agonist inactive, CHRM5 PAM inactive, M4 antag inactive and M5 antag inactive.
Screening COc1ccc(CSc2nnc3[nH]c(=O)cc(N)n23)cc1 returned CHRM4 PAM inactive, M5 ag inactive, CHRM4 agonist inactive, CHRM5 PAM inactive, M4 antag inactive and M5 antag 35.
`CS(=O)(=O)Cc1ccc(C(=O)NNC(=O)c2cc(-c3ccccc3)n[nH]2)cc1` gave CHRM4 PAM inactive, M5 ag inactive, CHRM4 agonist inactive, CHRM5 PAM inactive, M4 antag inactive and M5 antag inactive.
O=C(COC(=O)/C=C/c1ccc(S(=O)(=O)N2CCOCC2)cc1)Nc1ccccc1F was read as CHRM4 PAM inactive, M5 ag inactive, CHRM4 agonist inactive, CHRM5 PAM inactive, M4 antag inactive and M5 antag inactive.
Screening O=C(Cc1ccc(Cl)cc1)Nc1ccc(Cl)cn1 returned CHRM4 PAM inactive, M5 ag inactive, CHRM4 agonist inactive, CHRM5 PAM 21, M4 antag inactive and M5 antag inactive.
CCC(C(=O)NCCC(C)C)n1ccc2cc(S(=O)(=O)N3CCCCC3)ccc21 (configuration not stated) was read as CHRM4 PAM inactive, M5 ag inactive, CHRM4 agonist inactive, CHRM5 PAM inactive, M4 antag inactive and M5 antag 34.
For COc1cc(Br)c(C2C(C#N)=C(N)Oc3n[nH]c(-c4cccnc4)c32)cc1OC (configuration not stated) the results were CHRM4 PAM inactive, M5 ag inactive, CHRM4 agonist inactive, CHRM5 PAM inactive, M4 antag inactive and M5 antag inactive.
Cc1nnc(SCC(=O)N2c3ccccc3C(C)(c3ccccc3)CC2(C)C)s1 (configuration not stated) was read as CHRM4 PAM inactive, M5 ag inactive, CHRM4 agonist inactive, CHRM5 PAM inactive, M4 antag inactive and M5 antag inactive.
Nc1nc(Nc2ccccc2)sc1C(=O)c1ccccc1 was read as CHRM4 PAM 12, M5 ag 33, CHRM4 agonist inactive, CHRM5 PAM inactive, M4 antag inactive and M5 antag inactive.
Cc1nc2ccn(Cc3ccccc3)c(=O)c2cc1C(=O)N1CCN(c2ccccc2)CC1 was read as CHRM4 PAM 14, M5 ag inactive, CHRM4 agonist inactive, CHRM5 PAM inactive, M4 antag inactive and M5 antag inactive.
`C=C1c2ccccc2NC(=O)N1c1ccc(C)cc1` gave CHRM4 PAM inactive, M5 ag inactive, CHRM4 agonist inactive, CHRM5 PAM inactive, M4 antag inactive and M5 antag inactive.
`COc1ccccc1NS(=O)(=O)c1cccc(C(=O)NCC(c2ccccc2OC)N2CCCC2)c1` (configuration not stated) gave CHRM4 PAM inactive, M5 ag inactive, CHRM4 agonist inactive, CHRM5 PAM inactive, M4 antag inactive and M5 antag inactive.
Screening O=C(NC(NNc1ccc([N+](=O)[O-])cc1)(C(F)(F)F)C(F)(F)F)c1ccc(Cl)cc1 returned CHRM4 PAM inactive, M5 ag inactive, CHRM4 agonist inactive, CHRM5 PAM inactive, M4 antag inactive and M5 antag 27.2.
COc1ccc(OC)c(S(=O)(=O)n2nnc3ccccc32)c1 was read as CHRM4 PAM inactive, M5 ag inactive, CHRM4 agonist inactive, CHRM5 PAM inactive, M4 antag inactive and M5 antag inactive.
Screening CCc1c(O)nc(SCC(=O)Nc2ccc(Cl)cc2)n(-c2ccccc2)c1=O returned CHRM4 PAM 17, M5 ag inactive, CHRM4 agonist inactive, CHRM5 PAM inactive, M4 antag inactive and M5 antag inactive.
For CCOC(=O)C1CCc2c(ccc3ccccc23)N1CCC#N (configuration not stated) the results were CHRM4 PAM inactive, M5 ag inactive, CHRM4 agonist inactive, CHRM5 PAM inactive, M4 antag inactive and M5 antag 29.

Screening data deposited in PubChem by The Scripps Research Institute Molecular Screening Center.
